H69AR inhibit: proliferation blockers of H69AR lung cancer cells, primary screen, cell-based, human, 86K library; hit rate 6% among 85,000; H69AR lung tumor viability, ATP luminescence, 72 h; stronger effect = lower value; viability, % at 10 µM;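 active = viability at or below 40%; inactive = viability above 40%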;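 note: multidrug resistant small cell line overexpressing MRP-1 efflux transporter; 100% = mean luminescence of untreated control wells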
Lung fibro prol: antiproliferative effect on LL 47 fibroblasts – human, LL 47 cells, CellTiter-Glo luminescence, primary screen | LL 47 human lung fibroblast viability, ATP luminescence; stronger effect = lower value | viability, % at 10 µM | hit rate 1.1% among 85,000;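 active = viability at or below 50% in the single dose screen; inactive = viability above 50%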;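 note: compound exposure lasted 72 h before the ATP readout; 100% = median luminescence of untreated cell-only wells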
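Times – overnight cell rest, 72 h compound treatment at 37 °C · Test system – human lung fibroblast line LL 47, low passage · Amount – 1,150 cells in each well · Controls – cell-only wells, no compound · Doses – 0.1% DMSO in all compound wells · Measured by – CellTiter-Glo luminescence · Buffer or medium – IMEM plus 15% FBS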
HCT116 bCat-KO: primary screen for growth suppressors in beta-catenin knockout HCT116 cells (colon tumor, human). HCT116 beta-catenin knockout viability, CellTiter-Glo, 60 h; stronger effect = lower value. viability, % at 10 µM. hit rate 1.5% among 140,000;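 active = viability at or under a set limit, the compound median less 4 SD, cut at about 6% in these data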;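 note: 0% = Hyamine 1622 control at 20 µM and 100% = untreated cell control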
PTEN del growth: growth suppression of PTEN-null HCT116, primary screen, cell-based, CellTiter-Glo; HCT116 PTEN-null viability, 60 h; stronger effect = lower value; viability, % at 10 µM; hit rate 1.2% among 140,000;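 active = viability at or below a set limit, 4 SD under the median of all tested compounds, cut at about 3.7% in these data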;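 note: PTEN knockout HCT116 line with beta catenin targeted HCT116 as companion control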
HUVEC inhibit: inhibitors of HUVEC proliferation, primary screen, cell-based, 384-well; CellTiter-Glo luminescence, 72 h; stronger effect = lower value; viability, % at 10 µM (by protocol); hit rate 1.1% among 86,000;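 active = viability at or below 30%; inactive = viability above 30%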;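 note: 100% = median luminescence of DMSO-only cell control wells on each plate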
The depositor's hits bear a star. The full list was thinned out, with hits kept by preference.

Screening CCCCC(=O)NC(=S)Nc1ccc(S(=O)(=O)N2CCCC2)cc1 returned HCT116 bCat-KO 91 and PTEN del growth 83.
For CCCN1CNC(=S)N(c2ccccc2OCC)C1 the results were HCT116 bCat-KO 87 and PTEN del growth 88.
`COC(=O)/C(=C/Nc1cccc2ccccc12)[N+](=O)[O-]` gave H69AR inhibit 27*, Lung fibro prol 92, HCT116 bCat-KO 90, PTEN del growth 87 and HUVEC inhibit 74.
`CC(NC(=O)c1ccccc1)c1nc2ccccc2n1Cc1ccc(C#N)cc1` (stereo not drawn) gave H69AR inhibit 70, Lung fibro prol 93, HCT116 bCat-KO 78, PTEN del growth 89 and HUVEC inhibit 102.
Screening Cc1ccnc(N/C=C(\C#N)c2nc(-c3cccc(Br)c3)cs2)c1 returned HCT116 bCat-KO 68 and PTEN del growth 39.
For C=C(C)COc1ccc(-c2[nH]ncc2Oc2ccccc2OCC)c(O)c1 the results were Lung fibro prol 56, HCT116 bCat-KO 56, PTEN del growth 50 and HUVEC inhibit 27*.
For Nc1ccc(N2CCCCC2)cc1N1CCCCC1 the results were HCT116 bCat-KO 3.2* and PTEN del growth 2.5*.
Screening COc1ccc(CCN2C(=O)c3[nH]nc(-c4ccccc4O)c3C2c2cccc(Cl)c2)cc1 (stereo not drawn) returned H69AR inhibit 23*, Lung fibro prol 54, HCT116 bCat-KO 11, PTEN del growth 10 and HUVEC inhibit 15*.
`COc1ccccc1NC(=O)N(Cc1ccco1)Cc1cc2cc(C)cc(C)c2[nH]c1=O` gave H69AR inhibit 19*, Lung fibro prol 105, HCT116 bCat-KO 31, PTEN del growth 30 and HUVEC inhibit 61.
Screening Cn1cc(C(=O)NCCN2CCN(c3cccc(Cl)c3)CC2)c2c3ccccc3n(C)c2c1=O returned H69AR inhibit 16*, Lung fibro prol 91, HCT116 bCat-KO 15, PTEN del growth 54 and HUVEC inhibit 58.
Screening COc1ccccc1N=c1oc2c(OC)cccc2cc1C(=O)NCc1ccco1 returned H69AR inhibit 15*, Lung fibro prol 86, HCT116 bCat-KO 12, PTEN del growth 7 and HUVEC inhibit 61.
For Cc1ccc2nc(NC(=O)CN(C)S(=O)(=O)c3cccc4nsnc34)sc2c1 the results were H69AR inhibit 12*, Lung fibro prol 25*, HCT116 bCat-KO 41, PTEN del growth 31 and HUVEC inhibit 29*.
`Cc1ccc2cc(C3C(C#N)=C(N)Oc4c3ccc3cccnc43)c(=O)[nH]c2c1` (stereo not drawn) gave H69AR inhibit 37*, Lung fibro prol 51, HCT116 bCat-KO 82, PTEN del growth 93 and HUVEC inhibit 80.
Screening CCCC(=O)Nc1ccc2oc(-c3ccncc3)nc2c1 returned H69AR inhibit 96, Lung fibro prol 104, HCT116 bCat-KO 99, PTEN del growth 97 and HUVEC inhibit 110.
For O=C(C[n+]1cnn(CC(=O)c2ccc(Cl)cc2Cl)c1)c1ccc([N+](=O)[O-])cc1 the results were HCT116 bCat-KO 57 and PTEN del growth 68.
CN1CC=C2C(C#N)=C(N)C(C#N)(C#N)[C@H](c3ccoc3)[C@H]2C1 was read as H69AR inhibit 56, Lung fibro prol 95, HCT116 bCat-KO 76, PTEN del growth 69 and HUVEC inhibit 104.
For N#C/C(=C(/O)CN1CCOCC1)c1nc(-c2ccccc2)cs1 the results were H69AR inhibit 84, Lung fibro prol 96, HCT116 bCat-KO 94, PTEN del growth 96 and HUVEC inhibit 102.
For Cc1ccnc(NC(=O)CN(C)S(=O)(=O)c2cccc3nsnc23)c1 the results were H69AR inhibit 75, Lung fibro prol 98, HCT116 bCat-KO 99, PTEN del growth 107 and HUVEC inhibit 94.
Cn1c(=O)c2c(ncn2CC(=O)N/N=C/C(Br)=C/c2ccccc2)n(C)c1=O was read as HCT116 bCat-KO 2.4* and PTEN del growth 2.6*.
For CCCOc1c(OC)cccc1C1CC(=O)Nc2cc3c(cc21)OCCO3 (stereo not drawn) the results were H69AR inhibit 15*, Lung fibro prol 91, HCT116 bCat-KO 11, PTEN del growth 13 and HUVEC inhibit 60.
Screening Cc1cc(=O)[nH]c(N/N=C/c2ccc(OC(=O)c3ccco3)cc2)n1 returned HCT116 bCat-KO 98 and PTEN del growth 92.
Screening Cc1nc2ccccc2nc(C)c1=NO returned H69AR inhibit 27*, Lung fibro prol 93, HCT116 bCat-KO 82, PTEN del growth 99 and HUVEC inhibit 95.
CC(C)n1cc(/C=N/NC(=O)COc2cccc3cccnc23)c2ccccc21 was read as HCT116 bCat-KO 89 and PTEN del growth 87.
`Cc1nc(Cl)c2c(n1)N(CC(N)=O)C(=O)CO2` gave HCT116 bCat-KO 98 and PTEN del growth 96.
Screening COc1ccc(NC(=O)CSc2ccc3c4c(cccc24)C(=O)c2ccccc2-3)cc1 returned HCT116 bCat-KO 6 and PTEN del growth 3.4*.
`CCN(c1ccccc1)c1cc(C)nc2nc(C)nn12` gave H69AR inhibit 72, Lung fibro prol 105, HCT116 bCat-KO 87, PTEN del growth 96 and HUVEC inhibit 97.
`COc1cccc(NC(=O)c2ccc(-n3cccn3)nc2)c1` gave HCT116 bCat-KO 101 and PTEN del growth 103.
`CCN(Cc1ccccc1)S(=O)(=O)c1ccc(S(=O)(=O)N(Cc2ccccn2)Cc2ccco2)cc1` gave H69AR inhibit 22*, Lung fibro prol 102, HCT116 bCat-KO 73, PTEN del growth 66 and HUVEC inhibit 70.
For Cc1cc(C)n(CCc2nc(-c3ccc(-c4ccccc4)cc3)cs2)n1 the results were HCT116 bCat-KO 16 and PTEN del growth 21.
`O=S1(=O)C=CC(Sc2nc3ccccc3[nH]2)C1` (stereo not drawn) gave H69AR inhibit 20*, Lung fibro prol 102, HCT116 bCat-KO 107, PTEN del growth 102 and HUVEC inhibit 102.
`O=C(Nc1ccccc1)c1ccc(CSc2ncccn2)cc1` gave HCT116 bCat-KO 85 and PTEN del growth 79.
COC(=O)c1ccc(Sc2nnnn2-c2ccccc2)c([N+](=O)[O-])c1 was read as HCT116 bCat-KO 6.0* and PTEN del growth 6.
Screening Cc1ccc(-c2nc3ccccc3[nH]2)cc1NC(=O)c1ccco1 returned Lung fibro prol 107, HCT116 bCat-KO 95, PTEN del growth 86 and HUVEC inhibit 96.
